Four molecules from ChEMBL document CHEMBL1126202, “Dual-action penems and carbapenems” (J Med Chem, 1992) can be followed below.

Values after ≈ are worked out from the molar mass of the structure shown.

Data set [1] can be described thus: Stability in pH 7.4 phosphate buffer at 37 degree C. The format is physicochemical. In a few lines:
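Compounds were held in pH 7.4 phosphate buffer at 37 °C and monitored by reverse-phase HPLC on a PRP-1 column with UV detection at 275–286 nm. The mobile phase was 0.01 M tetradecyltrimethylammonium bromide in pH 8.2 phosphate/acetonitrile. Product-peak decline was followed to at least 50%, and half-life was taken from semilogarithmic plots.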

Data set [2] deals with Bacteroides thetaiotaomicron. As to the kind of experiment: (§1) In vitro antibacterial activity against Bacteroides thetaiotaomicron 62B. The data set is classed as functional. In short, it runs like this: (§2)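 Anaerobic MICs were determined in microtiter plates in Schaedler's broth supplemented with coenzyme I and hemin. Incubation was under an oxygen-free hydrogen-carbon dioxide atmosphere.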

For data set [3], the system named is Bacteroides fragilis. As to the kind of experiment: In vitro antibacterial activity against Bacteroides fragilis F117A. The data set is classed as functional. In short, it runs like this:
(§3)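 MIC by broth dilution in microtiter plates, run in an oxygen-free hydrogen–carbon dioxide atmosphere. Medium: Schaedler's broth with coenzyme I and hemin added.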

The test system of data set [4] is Clostridioides difficile. As to the kind of experiment: In vitro antibacterial activity against Clostridium difficile 651. The format is functional.
For another data set, the system named is Clostridium perfringens. As to the kind of experiment: In vitro antibacterial activity against Clostridium perfringens 13424. The format is functional. In a few lines:
as §3

For data set [5], the system named is Bacteroides fragilis. The data set is described as follows: In vitro antibacterial activity against bacteroides fragilis S2. The format is functional. In a few lines: (§4)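 Anaerobic MIC, run in microtiter plates in Schaedler's broth supplemented with coenzyme I and hemin. Incubated in an oxygen-free hydrogen–carbon dioxide atmosphere.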
The test system of the next data set is Hathewaya histolytica. As to the kind of experiment: In vitro antibacterial activity against clostridium histolyticum 503-86. The data set is classed as functional. In short, it runs like this: as §4
Data set [6] relates to Escherichia coli. As to the kind of experiment: In vitro antibacterial activity against Escherichia coli 257. The format is functional.
Data set [7] has as its system Escherichia coli. The data set is described as follows: In vitro antibacterial activity against Escherichia coli TEM-1 (constitutive beta-lactamase producer). The format is functional. In short, it runs like this: (§5)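 MIC was determined by agar dilution on Mueller-Hinton agar. Serial 2-fold aqueous dilutions were diluted 10-fold in agar to give final concentrations of 128 to 0.0156 μg/mL. Plates were inoculated by Steers replicator with overnight broth cultures diluted 100-fold.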

The test system of a further data set is Enterobacter cloacae. The data set is described as follows: In vitro antibacterial activity against enterobacter cloacae P99 (constitutive beta-lactamase producer). The data set is classed as functional. In a few lines:
as §5

Data set [8] relates to Klebsiella pneumoniae. As to the kind of experiment: In vitro antibacterial activity against klebsiella pneumoniae A. The format is functional. In a few lines:
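Agar-dilution MIC on Mueller-Hinton agar. Serial 2-fold dilutions were made in water, giving final agar concentrations of 128 to 0.0156 μg/mL. Inoculum was an overnight broth culture diluted 100-fold, applied with a multipoint replicator.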

The subject of data set [9] is Proteus mirabilis. The data set is described as follows: (§6) In vitro antibacterial activity against Proteus mirabilis 90. The format is functional. In a few lines: (§7)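 Proteus MICs were determined by agar dilution on Mueller-Hinton agar containing 3% agar. Serial 2-fold dilutions gave final concentrations of 128 to 0.0156 μg/mL. Plates were replicator-inoculated with 100-fold-diluted overnight broth cultures.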

The test system of data set [10] is Pseudomonas aeruginosa. The data set is described as follows: In vitro antibacterial activity against Pseudomonas aeruginosa 18SH (constitutive beta-lactamase producer). The data set is classed as functional. In short, it runs like this:
as §5

The subject of data set [11] is Pseudomonas aeruginosa. As to the kind of experiment: In vitro antibacterial activity against Pseudomonas aeruginosa 8780. The data set is classed as functional. In short, it runs like this:
as §5

For another data set, the system named is Proteus vulgaris. As to the kind of experiment: In vitro antibacterial activity against proteus vulgaris ATCC 6380 (constitutive beta-lactamase producer). The format is functional. In short, it runs like this:
as §7

Data set [12] relates to Staphylococcus aureus. The data set is described as follows: In vitro antibacterial activity against Staphylococcus aureus 67(methicillin resistant). The data set is classed as functional. In a few lines:
(§8)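 MIC by agar dilution on Mueller-Hinton agar. Compounds were serially 2-fold diluted in water, final 128 to 0.0156 μg/mL in agar. Inoculum: overnight broth culture diluted 100-fold, applied with a Steers replicator.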

In data set [13] the test system is Staphylococcus aureus. The data set is described as follows: (§9) In vitro antibacterial activity against Staphylococcus aureus 753 (constitutive beta-lactamase producer). The data set is classed as functional. In a few lines: as §8
A further data set deals with Streptococcus pyogenes. As to the kind of experiment: In vitro antibacterial activity against Streptococcus pyogenes 4. The format is functional. In short, it runs like this:
(§10)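 Streptococcal MICs were determined by agar dilution on brain heart infusion agar supplemented with 20 units/mL bovine liver catalase. Final concentrations were 128 to 0.0156 μg/mL from 2-fold dilutions. Inocula were overnight broth cultures diluted 100-fold, applied by Steers replicator.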

The test system of data set [14] is Serratia marcescens. As to the kind of experiment: In vitro antibacterial activity against serratia marcescens SM (constitutive beta-lactamase producer). The format is functional. In short, it runs like this:
as §5

In data set [15] the test system is Staphylococcus aureus. As to the kind of experiment: In vitro antibacterial activity against staphylococcus aureus smith. The format is functional. In a few lines:
as §5

Data set [16] deals with Streptococcus pneumoniae. The data set is described as follows: In vitro antibacterial activity against streptococcus pneumoniae 6301. The data set is classed as functional. In a few lines:
as §10

Data set [17] concerns Citrobacter freundii. The data set is described as follows: In vitro antibacterial activity against citrobacter freundii BS-16 (constitutive beta-lactamase producer). The data set is classed as functional. In short, it runs like this:
as §5

Data set [18] relates to Clostridioides difficile. As to the kind of experiment: In vitro antibacterial activity against Clostridium difficile 701. The data set is classed as functional.
Data set [19] deals with Pseudomonas aeruginosa. The data set is described as follows: (§11) In vitro antibacterial activity against Ps. aeruginosa 18SH (constitutive beta-lactamase producer). The format is functional. In short, it runs like this: as §5
Data set [20] concerns Proteus mirabilis. Described as §6. The data set is classed as functional. In a few lines:
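MIC by agar dilution on Mueller-Hinton agar containing 3% agar. Compounds were serially 2-fold diluted in water, final 128 to 0.0156 μg/mL in agar. Inoculum: overnight broth culture diluted 100-fold, applied with a Steers replicator.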
This is another data set of the same source.

The subject of data set [21] is Pseudomonas aeruginosa. Described as §11.
Data set [22] has as its system Pseudomonas aeruginosa. The data set is described as follows: microbe, parasite or virus in culture.
The subject of data set [23] is Bacteroides fragilis. The data set is described as follows: In vitro antibacterial activity against Bacteroides fragilis S2. The format is functional. In short, it runs like this: as §2
In data set [24] the test system is Citrobacter freundii. The data set is described as follows: In vitro antibacterial activity against Citrobacter freundii BS-16 (constitutive beta-lactamase producer). The data set is classed as functional. In short, it runs like this:
as §5

Data set [25] relates to Klebsiella pneumoniae. The data set is described as follows: In vitro antibacterial activity against Klebsiella pneumoniae A. The format is functional. In a few lines:
as §5

In data set [26] the test system is Staphylococcus aureus. The description is as §9. The format is functional. In a few lines: as §5
This is another data set of the same source.

Data set [27] concerns Serratia marcescens. The data set is described as follows: In vitro antibacterial activity against Serratia marcescens SM (constitutive beta-lactamase producer). The data set is classed as functional. In short, it runs like this:
as §5

Data set [28] relates to Streptococcus pneumoniae. The data set is described as follows: In vitro antibacterial activity against Streptococcus pneumoniae 6301. The data set is classed as functional. In a few lines:
as §10

The test system of data set [29] is Bacteroides thetaiotaomicron. Described as §1.
The test system of data set [30] is Bacteroides thetaiotaomicron. As to the kind of experiment: microbe, parasite or virus in culture.

Usually half-life stands for the time needed for the level to fall by half in the phase considered. `C[C@@H](O)[C@H]1C(=O)N2C(C(=O)[O-])=C(COC(=O)N3CCN(c4cc5c(cc4F)c(=O)c(C(=O)O)cn5C4CC4)CC3)[C@H](C)[C@H]12.[K+]` gave a half-life in [1] of 5 h. Besides, the MIC was 16 µg/mL in [2]; 4 µg/mL with Bacteroides fragilis [3]; 4 µg/mL with Clostridioides difficile [4]; less than 0.125 µg/mL against Clostridium perfringens; 1 µg/mL in the data set on Bacteroides fragilis [5]; less than 0.125 µg/mL against Hathewaya histolytica. Further, the MIC is less than 0.0156 µg/mL in the data set on Escherichia coli [6]; 0.0313 µg/mL with Escherichia coli [7]; 0.0313 µg/mL with Enterobacter cloacae; 0.0625 µg/mL with Klebsiella pneumoniae [8]; 0.125 µg/mL in the data set with Proteus mirabilis [9]; 0.5 µg/mL in the data set with Pseudomonas aeruginosa [10]. The MIC amounted to 0.5 µg/mL against Pseudomonas aeruginosa [11]; 0.0313 µg/mL with Proteus vulgaris; 0.5 µg/mL with Staphylococcus aureus [12]; 0.5 µg/mL against Staphylococcus aureus [13]; 0.0313 µg/mL against Streptococcus pyogenes; 0.0625 µg/mL in the data set with Serratia marcescens [14]. The MIC against Staphylococcus aureus [15] worked out at 0.125 µg/mL; with Streptococcus pneumoniae [16] it was 0.0313 µg/mL; against Citrobacter freundii [17], 0.0625 µg/mL; with Clostridioides difficile [18], 1 µg/mL.
Consider `C[C@@H](O)[C@H]1C(=O)N2C(C(=O)[O-])=C(CO)[C@H](C)[C@H]12.[K+]`, for which the MIC against Escherichia coli [6] is 0.5 µg/mL; against Escherichia coli [7] it was 0.5 µg/mL; in the data set with Enterobacter cloacae, 0.5 µg/mL; in the data set with Klebsiella pneumoniae [8] it was 0.5 µg/mL; against Proteus mirabilis [9], 1 µg/mL; against Pseudomonas aeruginosa [19], 16 µg/mL. Besides, the MIC was 32 µg/mL in the data set on Pseudomonas aeruginosa [11]; 0.5 µg/mL in the data set on Proteus vulgaris; 32 µg/mL against Staphylococcus aureus [12]; 32 µg/mL in the data set with Staphylococcus aureus [13]; 0.0625 µg/mL with Streptococcus pyogenes; 1 µg/mL in the data set with Serratia marcescens [14]. The MIC against Staphylococcus aureus [15] amounted to 0.125 µg/mL; in the data set on Streptococcus pneumoniae [16], 0.0625 µg/mL; against Citrobacter freundii [17], 0.5 µg/mL.
Take `C[C@@H](O)[C@H]1C(=O)N2C(C(=O)O)=C(SCCNC=N)C[C@H]12.O`: the MIC in data set [2] is greater than 128 µg/mL; against Bacteroides fragilis [3] it was 2 µg/mL; against Clostridioides difficile [4] it was 4 µg/mL; in the data set with Clostridium perfringens, less than 0.125 µg/mL; against Bacteroides fragilis [5] it was less than 0.125 µg/mL; in the data set on Hathewaya histolytica, less than 0.125 µg/mL. Besides, the MIC with Escherichia coli [6] was determined as 0.125 µg/mL; with Escherichia coli [7], 0.25 µg/mL; in the data set with Enterobacter cloacae it was 0.25 µg/mL; with Klebsiella pneumoniae [8], 0.125 µg/mL; with Proteus mirabilis [20], 2 µg/mL; in the data set with Pseudomonas aeruginosa [21], 1 µg/mL. Moreover, the MIC was 1 µg/mL in the data set on Proteus vulgaris; 32 µg/mL with Staphylococcus aureus [12]; 64 µg/mL against Staphylococcus aureus [13]; less than 0.0156 µg/mL in the data set with Streptococcus pyogenes; 0.25 µg/mL against Serratia marcescens [14]; less than 0.0156 µg/mL in the data set with Staphylococcus aureus [15]. Further, the MIC with Streptococcus pneumoniae [16] is less than 0.0156 µg/mL; in the data set with Citrobacter freundii [17], 2 µg/mL; against Clostridioides difficile [18] it was 4 µg/mL; with Pseudomonas aeruginosa [22], 2 µg/mL.
As for `O=C(O)c1cn(C2CC2)c2cc(N3CCNCC3)c(F)cc2c1=O` [CIPROFLOXACIN], the MIC is 4 µg/mL (≈ 12.1 µM) against Bacteroides fragilis [23]; 0.0313 µg/mL (≈ 0.0945 µM) against Citrobacter freundii [24]; 0.0156 µg/mL (≈ 0.0471 µM) in the data set with Escherichia coli [7]; 0.25 µg/mL (≈ 0.754 µM) with Klebsiella pneumoniae [25]; 0.0625 µg/mL (≈ 0.189 µM) against Proteus mirabilis [9]; 0.5 µg/mL (≈ 1.51 µM) in the data set on Staphylococcus aureus [12]. In addition, the MIC was 0.25 µg/mL (≈ 0.754 µM) with Staphylococcus aureus [26]; 0.5 µg/mL (≈ 1.51 µM) against Streptococcus pyogenes; 0.0313 µg/mL (≈ 0.0945 µM) with Serratia marcescens [27]; 1 µg/mL (≈ 3.02 µM) in the data set on Streptococcus pneumoniae [28]; greater than 128 µg/mL in [29]; 0.25 µg/mL (≈ 0.754 µM) in [30].
